We go through 22 molecules from ChEMBL document CHEMBL4219175, “Synthesis and biological evaluation of aminothiazoles against Histoplasma capsulatum and Cryptococcus neoformans” (Bioorg Med Chem, 2018).

In data set [1] the test system is Cryptococcus neoformans. Kind of data set: Antifungal activity against wild type fluconazole-sensitive Cryptococcus neoformans serotype A H99 at pH 7 measured over 4 days. The class given is functional, organism-based. The note with it: var grubii H99 , 96 h. In outline: (§1)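 YPD-grown exponential-phase yeasts, hemacytometer-counted, diluted into RPMI buffered to pH 7.0 with 25 mM HEPES (or pH 5.0 with […] for pH comparison) at 2 x 10^3 per well; two-fold series 40 to 0.078 µM, 37 °C, agitated twice daily. A595 followed over 4 days versus DMSO controls; day-3 turbidity fitted by 4-parameter regression for IC50; MIC = growth ≤10% of untreated.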

A further data set deals with Histoplasma capsulatum. Kind of data set: Antifungal activity against Histoplasma capsulatum G217B ATCC 26032 at pH 7 measured over 5 days. Format: functional, organism-based. The note with it: G217B ATCC 26032, 120 h. In outline: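 Yeasts pre-grown in HMM (37 °C, 5% CO2) to exponential phase, counted by hemacytometer, diluted into RPMI buffered with 25 mM HEPES (pH 7.0) or 25 mM MOPS (pH 5.0) at 5 x 10^5 per well; two-fold dilutions 40 to 0.078 µM, 37 °C, agitated twice daily. A595 read over 5 days, normalized to DMSO controls; 4-day data fitted by 4-parameter regression for IC50; MIC = ≤10% growth.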

Data set [2] relates to Cryptococcus neoformans. Kind of data set: Antifungal activity against fluconazole-resistant Cryptococcus neoformans serotype A MRL862 harboring erg11 mutant measured over 4 days. The note with it: MRL862, 96 h. The class given is functional, organism-based. In outline: as §1
Data set [3] deals with Cryptococcus neoformans. As to the kind of experiment: Antifungal activity against wild-type fluconazole-sensitive Cryptococcus neoformans serotype D B3501 measured over 4 days. The class given is functional, organism-based. The note with it: B3501, 96 h. In outline: as §1
The subject of a further data set is P388D1. Kind of data set: Cytotoxicity against mouse P388D1 cells assessed as reduction in cell viability after 72 hrs by resazurin-based fluorescence assay. To be noted: P388D1, 72 h. In outline: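 P388D1 cells in Ham's F-12 + 10% FBS + 2 mM L-glutamine seeded at 5 x 10^3 per well, adhered overnight, exposed to compounds 80 to 0.3 µM for 72 h. Viability read as resorufin fluorescence (530/590 nm) after 0.1 mM resazurin, pre-saturation time points, versus untreated cells; three biological replicates; IC50 by non-linear regression.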
(In general: Alamar Blue is a resazurin reagent that responds to reducing activity.)

Data set [4] can be described thus: Therapeutic index, ratio of IC50 for mouse P388D1 cells to IC50 for Histoplasma capsulatum G217B ATCC 26032. The class given is toxicity. To be noted: read-out: Ratio IC50. In outline:
(§2)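 Ratio of P388D1 IC50 (72 h resazurin viability, 80 to 0.3 µM) to yeast IC50 from RPMI/HEPES pH 7.0 broth dilution with A595 turbidity and 4-parameter regression.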

The nature of data set [5]: Therapeutic index, ratio of IC50 for mouse P388D1 cells to IC50 for wild type Cryptococcus neoformans serotype A H99. To be noted: read-out: Ratio IC50. The class given is toxicity. In outline:
as §2

Data set [6] relates to Cryptococcus neoformans. Kind of data set: Antifungal activity against fluconazole-resistant Cryptococcus neoformans serotype A TES9 harboring erg11 mutant measured over 4 days. The note with it: TES9, 96 h. Format: functional, organism-based. In outline:
as §1

≈ marks a conversion by molar mass, not a printed value.

For `O=C(Nc1ncc(Cc2csc3ccccc23)s1)C1CCCCC1`, in the data set with Cryptococcus neoformans [1], the IC50 was > 20000 nM and the MIC90 was > 40 µM. Besides, in the data set on Histoplasma capsulatum, the 50% inhibitory concentration (IC50) is > 20000 nM and the MIC90 is > 40 µM.

Take `CCc1cnc(NC(=O)CCC2CCCCC2)s1`: in the data set with Cryptococcus neoformans [1], the IC50 was > 20000 nM and the MIC90 is > 40 µM. Moreover, in the data set on Histoplasma capsulatum, the concentration for half-maximal inhibition (IC50) is > 20000 nM and the MIC90 is > 40 µM.

As for `O=C(Nc1ncc(Cc2cccc3c2CCC3)s1)C1CCCCC1`, the IC50 in the data set on Cryptococcus neoformans [2] was 370 nM; in the data set on Cryptococcus neoformans [3], 420 nM; in the data set with Cryptococcus neoformans [1], 410 nM; in the data set with P388D1 it was > 40000 nM; in the data set on Histoplasma capsulatum it was 250 nM; in the data set with Cryptococcus neoformans [6] it was 450 nM. The MIC90 came to 1.25 µM (≈ 0.426 µg/mL) in the data set with Cryptococcus neoformans [2]; 1.25 µM (≈ 0.426 µg/mL) against Cryptococcus neoformans [3]; 1.25 µM (≈ 0.426 µg/mL) against Cryptococcus neoformans [1]; 0.63 µM (≈ 0.215 µg/mL) in the data set with Histoplasma capsulatum; 1.25 µM (≈ 0.426 µg/mL) against Cryptococcus neoformans [6]. The selectivity ratio is > 160 in data set [4] and > 98 in data set [5].

In the case of `O=C(Nc1ncc(Cc2cccc3c2CCCC3)s1)C1CCCCC1`, in the data set with Cryptococcus neoformans [1], the half-inhibitory concentration (IC50) is > 20000 nM and the MIC90 was > 40 µM. In the data set on Histoplasma capsulatum, the IC50 is > 20000 nM and the MIC90 is > 40 µM.

On to `O=C(CCC1CCCCC1)Nc1ncc(Cc2cccc3sccc23)s1`, for which the IC50 in the data set with Cryptococcus neoformans [1] was > 20000 nM; with P388D1, > 40000 nM; with Histoplasma capsulatum it was 200 nM. The MIC90 against Cryptococcus neoformans [1] was > 40 µM; in the data set on Histoplasma capsulatum, 0.31 µM (≈ 0.119 µg/mL). The selectivity ratio in data set [4] was > 200.

Regarding `O=C(Nc1ncc(Cc2cc3sccc3s2)s1)C1CCCCC1`, in the data set with Cryptococcus neoformans [1], the half-inhibitory concentration (IC50) was > 20000 nM and the MIC90 is > 40 µM. In the data set with Histoplasma capsulatum, the IC50 was > 20000 nM and the MIC90 is > 40 µM.

As to `O=C(CCC1CCCCC1)Nc1ncc(C(=O)c2cccc3ccccc23)s1`, the results for the IC50 in the data set with Cryptococcus neoformans [1], in the data set on P388D1 and with Histoplasma capsulatum were > 20000 nM, > 40000 nM and 640 nM, respectively. Besides, the MIC90 against Cryptococcus neoformans [1] is > 40 µM; against Histoplasma capsulatum it was 1.25 µM (≈ 0.491 µg/mL). Besides, the selectivity ratio in data set [4] is > 63.

In the case of `O=C(CCC1CCCCC1)Nc1ncc(Cc2cccc3ccsc23)s1`, the IC50 in the data set on Cryptococcus neoformans [1] is > 20000 nM; in the data set on P388D1, 18900 nM; with Histoplasma capsulatum it was 920 nM. Further, the MIC90 is > 40 µM in the data set on Cryptococcus neoformans [1] and 5 µM (≈ 1.92 µg/mL) with Histoplasma capsulatum. The selectivity ratio in data set [4] stood at 21.

As to `O=C(Nc1ncc(Cc2cccc3ccoc23)s1)C1CCCCC1`, the half-maximal inhibitory concentration (IC50) was 150 nM in the data set with Cryptococcus neoformans [2]; 320 nM in the data set on Cryptococcus neoformans [3]; 620 nM with Cryptococcus neoformans [1]; > 40000 nM with P388D1; 420 nM with Histoplasma capsulatum; 410 nM in the data set with Cryptococcus neoformans [6]. The MIC90 came to 0.63 µM (≈ 0.214 µg/mL) with Cryptococcus neoformans [2]; 0.63 µM (≈ 0.214 µg/mL) with Cryptococcus neoformans [3]; 2.5 µM (≈ 0.851 µg/mL) against Cryptococcus neoformans [1]; 1.25 µM (≈ 0.426 µg/mL) with Histoplasma capsulatum; 0.63 µM (≈ 0.214 µg/mL) against Cryptococcus neoformans [6]. The selectivity ratio is > 95 in data set [4] and > 65 in data set [5].

Regarding `OC(Cn1cncn1)(Cn1cncn1)c1ccc(F)cc1F` [FLUCONAZOLE], the IC50 is 14600 nM in the data set on Cryptococcus neoformans [2], 130 nM in the data set with Cryptococcus neoformans [3], 950 nM in the data set with Cryptococcus neoformans [1] and 27400 nM with Cryptococcus neoformans [6]. Further, the MIC90 is 32.7 µM (≈ 10 µg/mL) in the data set on Cryptococcus neoformans [2], 2.04 µM (≈ 0.625 µg/mL) in the data set on Cryptococcus neoformans [3], 4.08 µM (≈ 1.25 µg/mL) in the data set with Cryptococcus neoformans [1] and 65.4 µM (≈ 20 µg/mL) with Cryptococcus neoformans [6].

Turning to `O=C(CCC1CCCCC1)Nc1ncc(Cc2cccc3c2CCCC3)s1`, the IC50 is > 20000 nM in the data set on Cryptococcus neoformans [1], 24300 nM in the data set on P388D1 and 900 nM in the data set with Histoplasma capsulatum. For the same molecule, the MIC90 is > 40 µM against Cryptococcus neoformans [1] and 2.5 µM (≈ 0.956 µg/mL) in the data set with Histoplasma capsulatum. Further, in data set [4], the selectivity ratio was determined as 27.

Take `O=C(CCC1CCCCC1)Nc1ncc(Cc2cccc3nsnc23)s1`: in the data set on Cryptococcus neoformans [1], the concentration for half-maximal inhibition (IC50) is > 20000 nM and the MIC90 was > 40 µM. Besides, in the data set with Histoplasma capsulatum, the IC50 was > 20000 nM and the MIC90 is > 40 µM.

Regarding `O=C(CCC1CCCCC1)Nc1ncc(Cc2cccc3ccccc23)s1`, the IC50 in the data set with Cryptococcus neoformans [1] was > 20000 nM; in the data set with P388D1, 27600 nM; with Histoplasma capsulatum, 600 nM. For the same molecule, the values for the MIC90 in the data set on Cryptococcus neoformans [1] and with Histoplasma capsulatum were > 40 µM and 1.25 µM (≈ 0.473 µg/mL), respectively. For the same molecule, the selectivity ratio in data set [4] is 46.

Turning to `O=C(CCC1CCCCC1)Nc1ncc(Cc2csc3ccccc23)s1`, the IC50 in the data set with Cryptococcus neoformans [1] is > 20000 nM; in the data set with P388D1, 16900 nM; in the data set with Histoplasma capsulatum it was 270 nM. In addition, the MIC90 was > 40 µM against Cryptococcus neoformans [1] and 0.63 µM (≈ 0.242 µg/mL) in the data set on Histoplasma capsulatum. For the same molecule, the selectivity ratio in data set [4] is 63.

In the case of `O=C(CCC1CCCCC1)Nc1ncc(Cc2cccc3ccoc23)s1`, the IC50 in the data set on Cryptococcus neoformans [1] is > 20000 nM; in the data set on P388D1, 17800 nM; in the data set on Histoplasma capsulatum, 400 nM. The values for the MIC90 in the data set on Cryptococcus neoformans [1] and against Histoplasma capsulatum were > 40 µM and 0.63 µM (≈ 0.232 µg/mL), respectively. Further, in data set [4], the selectivity ratio amounted to 44.

With `CCc1cnc(NC(=O)C2CCCCC2)s1`, the IC50 with Cryptococcus neoformans [1] and with Histoplasma capsulatum was > 20000 nM each time. Also, the MIC90 with Cryptococcus neoformans [1] and against Histoplasma capsulatum was > 40 µM throughout.

In the case of `O=C(CCC1CCCCC1)Nc1ncc(Cc2ccccc2)s1`, the IC50 with Cryptococcus neoformans [1] was > 20000 nM; with P388D1, > 40000 nM; with Histoplasma capsulatum, 800 nM. The MIC90 was > 40 µM against Cryptococcus neoformans [1] and 1.25 µM (≈ 0.411 µg/mL) against Histoplasma capsulatum. For the same molecule, the selectivity ratio in data set [4] is > 50.

In the case of `O=C(Nc1ncc(Cc2cccc3nsnc23)s1)C1CCCCC1`, the 50% inhibitory concentration (IC50) in the data set with Cryptococcus neoformans [1] is 1520 nM; with P388D1 it was > 40000 nM; in the data set on Histoplasma capsulatum it was 1540 nM. For the same molecule, the MIC90 stood at 5 µM (≈ 1.79 µg/mL) against Cryptococcus neoformans [1] and 2.5 µM (≈ 0.896 µg/mL) with Histoplasma capsulatum. The selectivity ratio in data set [4] and in data set [5] was > 26 each time.

`O=C(CCC1CCCCC1)Nc1ncc(CC2CCCC2)s1`: the 50% inhibitory concentration (IC50) in the data set with Cryptococcus neoformans [1] and in the data set with Histoplasma capsulatum was > 20000 nM throughout. For the same molecule, the MIC90 against Cryptococcus neoformans [1] and with Histoplasma capsulatum was > 40 µM in each case.

Turning to `O=C(Nc1ncc(CC2CCCC2)s1)C1CCCCC1`, the IC50 in the data set with Cryptococcus neoformans [1] was > 20000 nM; in the data set on P388D1, > 40000 nM; in the data set with Histoplasma capsulatum, 760 nM. The results for the MIC90 in the data set on Cryptococcus neoformans [1] and in the data set on Histoplasma capsulatum were > 40 µM and 1.25 µM (≈ 0.366 µg/mL), respectively. Moreover, the selectivity ratio in data set [4] is > 53.

With `O=C(CCC1CCCCC1)Nc1ncc(Cc2cccc3c2CCC3)s1`, the IC50 in the data set with Cryptococcus neoformans [1] was > 20000 nM; with P388D1, > 40000 nM; with Histoplasma capsulatum, 380 nM. The figures for the MIC90 in the data set with Cryptococcus neoformans [1] and with Histoplasma capsulatum were > 40 µM and 0.63 µM (≈ 0.232 µg/mL), respectively. Besides, the selectivity ratio in data set [4] is > 105.

For `O=C(Nc1ncc(Cc2ccccc2)s1)C1CCCCC1`, the IC50 was 1360 nM in the data set on Cryptococcus neoformans [1], > 40000 nM in the data set with P388D1 and 1060 nM in the data set with Histoplasma capsulatum. Moreover, the MIC90 against Cryptococcus neoformans [1] and against Histoplasma capsulatum was 2.5 µM (≈ 0.751 µg/mL) each time. Further, the results for the selectivity ratio in data set [4] and in data set [5] were > 38 and > 29, respectively.

In general, IC50 refers to the midpoint of a concentration-inhibition curve. In general, MIC90 refers to an inhibitory concentration at the 90% level, which refers to growth in some studies and to a panel of isolates in others. Read a high MIC90 as lower susceptibility.
